Data reported in the RNAGym collection of RNA variant scans (doi:10.1126/science.aae0568).
Fewer inactive variants are shown than the library holds.

B1: tRNA (parent)
chain: GUUCCGUUGGCGUAAUGGUAACGCGUCUCCCUCCUAAGGAGAAGACUGCGGGUUCGAGUCCCGUACGGAACG

Variants of: B1
Test: yeast fitness relative to wild type (ratio to wild type); higher = fitter; tRNA-Arg(CCU), competitive growth, 37 C, YPD
In short: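 Changes in genotype frequencies gave Darwinian fitness relative to wild type. Frequencies were read by 100-nucleotide paired-end sequencing of gene amplicons before and after pooled Saccharomyces cerevisiae strains, carrying tRNA-Arg(CCU) gene variants at the native locus, were competed in YPD at 37°C for 24 hours in six replicates. A genotype was kept only with ≥ 100 starting reads, and estimates < 0.5 were set to 0.5.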

Row | Variant | yeast fitness
1 | C11G A21U C24U C66U | 0.631
2 | U3A C5G C24A C30U A70G | ≤ 0.5
3 | C22U C29U | 0.821
4 | G6C A21U | 0.673
5 | C4G G10C G12C A21C G48C A57G G68C | 0.519
6 | C30U C46G G52A | 0.6
7 | G6A U54A | 0.674
8 | C61U C66G | 0.706
9 | C4G A36U C66G | ≤ 0.5
10 | U19C C24G A37U U47A A65G C66U | ≤ 0.5
11 | G25A G41A A70U | 0.713
12 | G38A A43U U54A | ≤ 0.5
13 | A20U C22U C24U | ≤ 0.5
14 | G18C C22A C29U A45C A69U | ≤ 0.5
15 | A42G A43U | 1.03
16 | G23C C66A | ≤ 0.5
17 | C4G G10C | 0.659
18 | A15C G25A | 1.02
19 | C5A A21C C24A A70U | ≤ 0.5
20 | C22G C31A A36G C49G G63C A69U | 0.543
21 | A20C U28A A70G | 0.564
22 | G6A C24U G58A | 0.67
23 | A14G A21C U35A A43G | ≤ 0.5
24 | U7A C49U | 0.738

Row | Variant | yeast fitness
25 | C49A G67A G68U | ≤ 0.5
26 | G6A G9C A42U A43U A65G G68A A70C | 0.663
27 | G10A C29U G44C C60U | ≤ 0.5
28 | C27G G63A | 0.665
29 | U2A G9C G50A U64A | ≤ 0.5
30 | C60A A70G | 0.531
31 | G6A G12A C27U C30G C55U A57C | ≤ 0.5
32 | A14C A20G G23A C29U U35C C55G | ≤ 0.5
33 | C33U A45U | 0.837
34 | U3C C31G U32C G38C C46G G48C | ≤ 0.5
35 | C24U A70G | 0.887
36 | C31U A42C | 1.17
37 | U7A A21C C33A A45U A69U | ≤ 0.5
38 | G38A C60U | 0.831
39 | C24U G51A G58A G67A | ≤ 0.5
40 | G17C C22U C49G | ≤ 0.5
41 | U28C C29G | 0.566
42 | C27U C30U C34A C62A | ≤ 0.5
43 | A37G U53G | ≤ 0.5
44 | G10C C33A G56C | 0.577
45 | U3C C55U G58A | 0.508
46 | U47G A57U C60A | 0.555
47 | C5G A37G C46G | 0.598
48 | U3C C11U A65G | 0.732

Row | Variant | yeast fitness
49 | C5U U47A G48C G51A C61A | 0.564
50 | C4G C27A A43U | ≤ 0.5
51 | A14U C22G A42U | ≤ 0.5
52 | C27G A57G | 0.608
53 | A40G A43G G67C | 0.725
54 | C5G G6A C30G | ≤ 0.5
55 | C24U C31G U32A A43C | ≤ 0.5
56 | C29G A36U A42G C55A | ≤ 0.5
57 | A15U C31G G50C G58C | 0.588
58 | G6C G25A A43U G67C | ≤ 0.5
59 | C11U C30A G39A U47A G63C | ≤ 0.5
60 | A20G G44A U54C | 0.712
61 | C5U C22G C27G C29G C49U | ≤ 0.5
62 | G6A C11A A40G G56C A65C G67A | ≤ 0.5
63 | C34U A43G | 0.789
64 | C4G U7G G63C | 0.521
65 | C30G A37G A65G | ≤ 0.5
66 | A15G G23C C30A A42C G51C | 0.537
67 | C34G C66A A69C | 0.599
68 | G58C C61U C66U | 0.621
69 | C11G G56C | 0.627
70 | C4G C5G C11A G38A G67A | ≤ 0.5
71 | C24U A43U C49U C66U | 0.576
72 | C4G A36U C46U | 0.59

Row | Variant | yeast fitness
73 | U2A G23A G68U | ≤ 0.5
74 | G25A C49A | 0.691
75 | C27U C33G A57G | ≤ 0.5
76 | C49A A57C A69C | ≤ 0.5
77 | U28C C33A A42C A45U A69C | 0.622
78 | C22G C49G A69U | 0.634
79 | U8G A20G G58U A65G G67A | ≤ 0.5
80 | G10A G39A A65C C66G | 0.556
81 | A42C C46A | 0.783
82 | U2G U13A C22U C61U C66U | ≤ 0.5
83 | U2A A15G U16C A20C A21U U26C | 0.583
84 | G10U G17A C24A | 0.643
85 | C5A C24G C49U | ≤ 0.5
86 | C30U U54A | 0.561
87 | C24U U53C C55U | ≤ 0.5
88 | G12A U19C G23A U32C A43C G48C U64C | ≤ 0.5
89 | U3A U26A G58C G63A | ≤ 0.5
90 | U3A A14U G50A A69C | ≤ 0.5
91 | U7G C24A C46G U59C C62G | ≤ 0.5
92 | A20U C31G A69C | ≤ 0.5
93 | C29U G52C | 0.579
94 | U16C A37C C55G C62U | ≤ 0.5
95 | U3A G10C A36U A40C A57G C60G | ≤ 0.5
96 | A21C C46U | 0.909

Row | Variant | yeast fitness
97 | U7C U47C U54C C55G | ≤ 0.5
98 | A14C A57C | 0.516
99 | U16C G67C | 0.861
100 | G23A A43U C49U C62U | ≤ 0.5
101 | U8A C31G C46U C60A | ≤ 0.5
102 | C5A U26C G41C A43U A57G | ≤ 0.5
103 | A40U G67A | 0.82
104 | C27U A40G G44A C55U A69U | ≤ 0.5
105 | C11U U13A C22G C24A C46G C55U | ≤ 0.5
106 | A20G A36G A37U | ≤ 0.5
107 | A20U G25A G67U | 0.673
108 | G9A G23C C30G A40U C46U | 0.58
109 | G9C G10C U47A | ≤ 0.5
110 | C4A G10A A36U | ≤ 0.5
111 | G17C U47C | 0.711
112 | G48C U53G | 0.635
113 | C34A C66U | 0.764
114 | A21U A65G A70C | 0.56
115 | U2G U13G C49U G56A A70G | ≤ 0.5
116 | G12A A20G G48A | 0.63
117 | C24A C66G | 0.548
118 | A15G G44U A57U G58A C66G | ≤ 0.5
119 | C29G U53G | ≤ 0.5
120 | G17A A20G A36C A37C U53G A70C | ≤ 0.5

Row | Variant | yeast fitness
121 | U35A A69U | 0.806
122 | G23C G58A | 0.6
123 | A21G U35G A37G A42G | ≤ 0.5
124 | U2A U16C U28A G50A | ≤ 0.5
125 | A15C C27U A42C | ≤ 0.5
126 | U13A C30U G39C C55G | 0.545
127 | C5G C55U A69U | ≤ 0.5
128 | U3A C11A C33U A70C | ≤ 0.5
129 | C61G C66U | 0.635
130 | A43U G48A U53A | 0.506
131 | A37G G50A | 0.842
132 | G17C A37U A42U C49G G51A C61U | ≤ 0.5
133 | U16C G25A U28C G52C | ≤ 0.5
134 | G18A A20U A42G | ≤ 0.5
135 | C29G A37G G51A C55A | ≤ 0.5
136 | U28A A37C C61G | ≤ 0.5
137 | G12C U28A G50A | 0.606
138 | U13C C49A | 0.795
139 | G17C U35C G51A C66G | ≤ 0.5
140 | U3A C29U | 0.85
141 | U16G C31A C60A G67A | 0.678
142 | A15C U19A C30U A37C G41A | ≤ 0.5
143 | G10A C29G C33U | ≤ 0.5
144 | C29U C62U A70C | 0.604

Row | Variant | yeast fitness
145 | U3C G12A A37C A45U G48C G50A | ≤ 0.5
146 | G18A C31G A70U | 0.687
147 | C4G C34U | 0.624
148 | A20G G38A C46U A70U | 0.594
149 | U19G A43C G63U U64A | ≤ 0.5
150 | G6C A37C G51A U53C C62A A70C | ≤ 0.5
151 | C4G C30G C33A C61G | ≤ 0.5
152 | U3C C27A C62U | 0.526
153 | C11A U32A C33U | 0.548
154 | U8C C30A C31U U54C | ≤ 0.5
155 | C22G C30A A45G | ≤ 0.5
156 | A20U C49G | 0.752
157 | C22A U32C | 0.869
158 | A15U C29A G48C | ≤ 0.5
159 | A20G U32A A43C U53G | 0.607
160 | U7A U8A G10C C27G C34G A43G C55U | ≤ 0.5
161 | C4G A14C G48C | 0.579
162 | A21C C29U C31G A43U A65U | 0.593
163 | A15G C29A U64C | ≤ 0.5
164 | C29G U35A A36C G68A | ≤ 0.5
165 | U3C G9A G48C | 0.784
166 | U32A G38C U47A | ≤ 0.5
167 | C4G G56C A70G | ≤ 0.5
